Laboratory results as given in ChEMBL document CHEMBL1149763, “Synthesis, in vitro antiproliferative activities, and Chk1 inhibitory properties of pyrrolo[3,4-a]carbazole-1,3-diones, pyrrolo[3,4-c]carbazole-1,3-diones, and 2-aminopyridazino[3,4-a]pyrrolo[3,4-c]carbazole-1,3,4,7-tetraone” (Eur J Med Chem, 2008).
Activity calls are given as the source filed them. The rule behind the calls is not given here.

Assays:
L1210 = assay: Antiproliferative activity against mouse L1210 cells by microculture tetrazolium assay; type: functional, cell-based
How it was run: (§1)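 Cells grown in RPMI 1640 with 10% fetal calf serum, 2 mM L-glutamine, penicillin/streptomycin and 10 mM HEPES (pH 7.4). Continuous exposure to graded compound concentrations for four doubling times. MTT (5 mg/mL) added, 4 h at 37 °C, formazan dissolved in DMSO, optical density read. IC50 is the concentration halving optical density relative to untreated controls.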

[1] = Antiproliferative activity against human […] cells microculture tetrazolium assay; type: functional, cell-based; how it was run: as §1
[2] = target: T1, Serine/threonine-protein kinase Chk1 (Homo sapiens) (UniProt O14757); assay: Inhibition of human Chk1 at 10 uM
T1 sequence (whole entry): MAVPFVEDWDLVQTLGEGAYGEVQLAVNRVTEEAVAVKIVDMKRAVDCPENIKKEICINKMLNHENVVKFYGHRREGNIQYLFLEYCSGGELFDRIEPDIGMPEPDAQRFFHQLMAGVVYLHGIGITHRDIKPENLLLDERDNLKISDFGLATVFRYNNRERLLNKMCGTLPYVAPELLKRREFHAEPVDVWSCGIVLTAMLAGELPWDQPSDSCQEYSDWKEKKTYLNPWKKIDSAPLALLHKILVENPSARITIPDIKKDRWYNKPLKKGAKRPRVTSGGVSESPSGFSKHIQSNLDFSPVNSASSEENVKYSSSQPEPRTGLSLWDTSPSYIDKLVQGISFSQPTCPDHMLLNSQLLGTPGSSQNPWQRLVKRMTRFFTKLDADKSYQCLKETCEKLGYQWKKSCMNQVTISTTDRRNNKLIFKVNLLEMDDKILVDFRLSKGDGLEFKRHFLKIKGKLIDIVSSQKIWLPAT
How it was run: (§2)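 Chk1, commercial or GST-Chk1 purified from baculovirus-infected Sf9 cell extracts. Percent inhibition measured at a single compound concentration; IC50 also determined.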

HT-29 = assay: Antiproliferative activity against human HT29 cells microculture tetrazolium assay; type: functional, cell-based; how it was run: as §1
[3] = target: Proto-oncogene tyrosine-protein kinase Src (Homo sapiens) (UniProt P12931); assay: Inhibition of Src kinase at 10 uM
How it was run: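 Radiometric Src kinase assay. 20 min at 30 °C, stopped with 0.85% orthophosphoric acid, captured on phosphocellulose filter, washed with orthophosphoric acid, dried with acetone.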

[4] = target: T2, Serine/threonine-protein kinase Chk1 (Homo sapiens, UniProt O14757); assay: Inhibition of human Chk1; how it was run: as §2
T2 sequence (O14757 whole entry): T1 sequence (whole entry)

Proto-oncogene tyrosine-protein kinase Src (Homo sapiens), sequence (P12931 2-536 limits assumed): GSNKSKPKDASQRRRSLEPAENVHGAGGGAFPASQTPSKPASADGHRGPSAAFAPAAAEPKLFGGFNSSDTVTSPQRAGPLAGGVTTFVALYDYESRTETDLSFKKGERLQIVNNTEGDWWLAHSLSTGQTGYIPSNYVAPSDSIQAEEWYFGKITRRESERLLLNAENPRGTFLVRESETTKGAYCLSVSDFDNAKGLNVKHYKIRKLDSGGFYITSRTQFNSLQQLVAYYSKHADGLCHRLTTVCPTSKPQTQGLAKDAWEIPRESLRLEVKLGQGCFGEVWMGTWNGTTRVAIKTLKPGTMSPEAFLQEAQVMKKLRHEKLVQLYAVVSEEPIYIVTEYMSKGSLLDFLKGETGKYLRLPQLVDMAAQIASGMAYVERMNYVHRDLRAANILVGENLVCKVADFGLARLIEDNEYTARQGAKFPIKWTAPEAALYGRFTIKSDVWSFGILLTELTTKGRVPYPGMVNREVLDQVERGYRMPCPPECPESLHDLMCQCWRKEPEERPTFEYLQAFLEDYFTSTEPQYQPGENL

CCOC(=O)c1cc2c(c3c1[nH]c1ccccc13)C(=O)N(CO)C2=O
IC50 (L1210): 5.5 µM | IC50 [1]: 2.9 µM | inhibition [2]: 72.4% | IC50 (HT-29): 3.9 µM | inhibition [3]: 11.5% | IC50 [4]: 0.21 µM

O=C1NC(=O)c2c1c1c3ccccc3[nH]c1n1cncc21 [ISOGRANULATIMIDE]
IC50 [1]: 13 µM

CCOC(=O)c1c2c(c3[nH]c4ccccc4c3c1O)C(=O)NC2=O
IC50 (L1210): 57.5 µM | IC50 [1]: 33.6 µM | Activity [2]: inactive | IC50 (HT-29): 84.9 µM

O=C1NC(=O)c2c1c1c(c3c2[nH]c2ccccc23)CNC1=O
IC50 (L1210): 47 µM | IC50 [1]: 58.9 µM | inhibition [2]: 71.7% | IC50 (HT-29): > 100 µM | IC50 [4]: 0.37 µM

CCOC(=O)c1cc2c(c3[nH]c4ccccc4c13)C(=O)NC2=O
IC50 (L1210): 4.9 µM | IC50 [1]: 3.8 µM | inhibition [2]: 45.3% | IC50 (HT-29): 6.4 µM

CCOC(=O)c1cc2c(c3c1[nH]c1ccccc13)C(=O)NC2=O
IC50 (L1210): 5.8 µM | IC50 [1]: 2.3 µM | inhibition [2]: 71.7% | IC50 (HT-29): 4 µM | IC50 [4]: > 5 µM

O=C1NC(=O)c2c1c1[nH]cnc1c1[nH]c3ccccc3c21 [GRANULATIMIDE]
IC50 [1]: 6.1 µM

O=C1NC(=O)c2c1cc(O)c1c2[nH]c2ccccc21
IC50 (L1210): 54.4 µM | IC50 [1]: 34.4 µM | inhibition [2]: 11% | IC50 (HT-29): 46.7 µM

CCOC(=O)c1c2c(c3[nH]c4ccccc4c3c1O)C(=O)N(CO)C2=O
IC50 (L1210): 10.6 µM | IC50 [1]: 11.5 µM | Activity [2]: inactive | IC50 (HT-29): 31.7 µM

O=C1NC(=O)c2c1c1c(c3c2[nH]c2ccccc23)C(=O)NC1
IC50 (L1210): 45.8 µM | IC50 [1]: 10.2 µM | inhibition [2]: 85.4% | IC50 (HT-29): 8.2 µM | IC50 [4]: 0.05 µM

O=c1[nH]c(=O)c2c1c1[nH]c3ccccc3c1c1c(=O)oc(=O)c21
IC50 (L1210): 11.9 µM | IC50 [1]: 10.7 µM | Activity [2]: inactive | IC50 (HT-29): 33 µM

O=C1NC(=O)C2C1c1[nH]c3ccccc3c1C1C(=O)OC(=O)C12 (stereo unspecified)
IC50 (L1210): 5.7 µM | inhibition [2]: 10.6% | IC50 (HT-29): 6.2 µM
